# In publication PMC6560181 (Cell chemical biology, 2018):
# How the values were obtained:
# [1] = system: polymyxin-susceptible strains of P. aeruginosa and K. pneumoniae; assay: MIC by broth microdilution, polymyxin-susceptible strains; type: cell-based
# [2] = system: polymyxin-resistant clinical isolates of P. aeruginosa, A. baumannii and K. pneumoniae; assay: MIC by broth microdilution, polymyxin-resistant clinical isolates; type: cell-based
# [3] = system: polymyxin-resistant P. aeruginosa strain FADDI-PA070; assay: Static time-kill study; type: cell-based; conditions: for log10 CFU/mL kill: 32 μg/mL, 1–4 h polymyxin B, 0.5–6 h octapeptin C4; for antimicrobial effect in time-kill: 1 or 4 μg/mL
# [4] = system: mcr isolates of K. pneumoniae and Escherichia coli; assay: MIC against mcr isolates; type: cell-based; conditions: mcr isolates (Table S4)
# [5] = Mouse nephrotoxicity model, kidney histopathology; type: in vivo, mice; conditions: 12 mg/kg sc every 2 h, accumulated dose 72 mg/kg
# [6] = system: E. coli ATCC 25922 cells; assay: Inner membrane permeabilisation, SYTOX Green flow cytometry; type: cell-based; conditions: 1 h at 37°C
# [7] = system: E. coli ATCC 25922 cells; assay: Membrane depolarisation diSC3-5 assay; type: cell-based; conditions: 30 min incubation
# [8] = system: human red blood cells; assay: Haemolysis of human red blood cells; type: cell-based; conditions: concentrations up to 100 μg/mL
# [9] = Carboxyfluorescein leakage from lipid vesicles; conditions: vesicles containing lipid A
# Outline: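 CF-loaded vesicles (50 mM CF; final lipid 5 µM) were made of POPC, POPC/POPG 4:1 or POPC/lipid A 4:1 in 10 mM HEPES pH 7.4 with 150 mM NaCl. Vesicles were exposed for 20 min to lipopeptide at 128–0.06 µg/mL. Leakage was read as CF de-quenching (ex 485 nm, em 520 nm).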
# [10] = Acute toxicity after subcutaneous dose in mice; type: in vivo; conditions: subcutaneous dose of 40 mg/kg
# [11] = design: species or system mice; conditions: mouse, in vivo, iv, 10 mg/kg
# [12] = type: in vitro ADME; conditions: rat
# [13] = system: P. aeruginosa FADDI-PA070; assay: MIC against P. aeruginosa FADDI-PA070; type: cell-based
Substance,MIC [1],MIC [2],log10 CFU/mL kill [3],antimicrobial effect in time-kill [3],MIC [4],kidney histopathology lesions [5],membrane disruption (SYTOX Green uptake) [6],membrane depolarisation [7],haemolysis [8],leakage from lipid vesicles [9],acute toxic effects [10],half-life [11],total clearance [11],"final log10 CFU/mL reduction ([3]; 24 h, after regrowth)",plasma protein binding [12],MIC [13]
colistin,0.25 to 1 µg/mL,4 to 128 µg/mL,poor killing activity,no antimicrobial effect,4 to 16 µg/mL,severe Grade 1–2 lesions,disrupted both the outer and inner membranes,induced membrane depolarisation,no detectable haemolysis,destabilised the membrane,–,–,–,–,–,–
polymyxin B,0.25 to 1 µg/mL,4 to 128 µg/mL,six,no antimicrobial effect,4 to 16 µg/mL,–,disrupted both the outer and inner membranes,induced membrane depolarisation,–,destabilised the membrane,acute toxic effects,3.6 h,7.3 mL/min/kg,three,83%,≥ 128 µg/mL
